# Bioassay records from PubChem BioAssay.
# This is a sample that favours compounds with a hit; in the whole collection about 3.7% have one here.
# KCNK3 inh: human KCNK3 channel inhibitors, primary screen, CHO cells, FluxOR thallium flux, B-score; Potassium channel subfamily K member 3 (Homo sapiens), O14649; FluxOR fluorescence; hits give low values; B-score at 10 µM; 340,000 compounds, 0.84% hits; AID 602410, 2012;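 active means B-score under library mean minus 4 SD, starting fluorescence ratio at most library mean plus 5 SD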;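 further: more negative B-score means stronger inhibition of thallium flux through KCNK3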
# Target sequence (O14649 whole entry, looked up): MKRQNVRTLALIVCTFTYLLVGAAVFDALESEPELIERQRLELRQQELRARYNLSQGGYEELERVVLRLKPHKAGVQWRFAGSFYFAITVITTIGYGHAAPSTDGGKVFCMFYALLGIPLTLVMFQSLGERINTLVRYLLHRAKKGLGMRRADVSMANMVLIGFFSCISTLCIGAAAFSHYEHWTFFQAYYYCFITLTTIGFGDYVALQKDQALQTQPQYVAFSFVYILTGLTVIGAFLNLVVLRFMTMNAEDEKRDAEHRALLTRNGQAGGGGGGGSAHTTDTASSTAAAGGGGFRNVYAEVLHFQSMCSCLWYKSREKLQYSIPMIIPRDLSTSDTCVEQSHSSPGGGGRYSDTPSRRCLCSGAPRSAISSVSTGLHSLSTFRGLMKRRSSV
# hERG rescue: hERG rescue from dofetilide block, primary screen, cell-based, CHO-hERG, FluxOR thallium flux, dofetilide IC70. Voltage-gated inwardly rectifying potassium channel KCNH2 (Homo sapiens), Q12809. dofetilide IC70 present. activation (rescue from dofetilide block), less the hit threshold, % at 10 µM. 310,000 compounds, 0.51% hits. AID 1511, 2009;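 active means activation above the mean of controls blocked by dofetilide plus 5 SD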;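 further: thallium influx through hERG after potassium depolarization seen as dye fluorescence rise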
# Kir21 block: inhibitors of mouse Kir2.1 inward-rectifier potassium channel; HEK293-Kir2.1, FluxOR thallium flux fluorescence; hits give low values; B-score at 10 µM; 310,000 compounds, 0.85% hits;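 active means fluorescence ratio B-score at or below minus 3 SD of library scores, with starting-brightness B-score within 2 SD, cut at about -4.2 in these data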;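 further: channel flux triggered by added potassium and thallium sulfate stimulus; B-score of peak minus minimum fluorescence over baseline after thallium stimulus; more negative B-score means stronger Kir2.1 block with less thallium influx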
# KCNK9 inh: KCNK9 potassium channel inhibitors, primary screen, HEK293 cells, thallium flux | 310,000 compounds, 1.2% hits | Potassium channel subfamily K member 9 (Homo sapiens), Q9NPC2 | FluxOR thallium flux fluorescence; hits give low values | B-score at 10 µM;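 active means ratio B-score over 3 SD below the library mean, with starting fluorescence within 5 SD of its mean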;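 further: negative B-score means less thallium flux so channel inhibition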
# Target sequence (Q9NPC2 whole entry, looked up): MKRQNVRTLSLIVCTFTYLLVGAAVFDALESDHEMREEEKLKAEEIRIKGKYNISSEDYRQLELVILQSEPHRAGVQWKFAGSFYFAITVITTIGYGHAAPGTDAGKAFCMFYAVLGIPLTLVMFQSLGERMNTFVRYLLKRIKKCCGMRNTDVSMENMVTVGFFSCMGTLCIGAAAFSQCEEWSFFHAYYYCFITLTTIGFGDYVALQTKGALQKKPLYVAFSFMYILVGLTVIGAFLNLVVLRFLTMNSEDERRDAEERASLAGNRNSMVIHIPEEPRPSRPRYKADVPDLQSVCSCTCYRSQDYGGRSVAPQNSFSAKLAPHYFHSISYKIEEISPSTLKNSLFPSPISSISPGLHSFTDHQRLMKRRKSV
# KCNQ1 act: potentiators or activators of KCNQ1 channel, primary screen, cell-based, thallium flux, high-throughput. Potassium voltage-gated channel subfamily KQT member 1 (Homo sapiens), P51787. CHO-K1 KCNQ1, thallium flux FluxOR fluorescence; hits give high values. B-score at 10 µM. 310,000 compounds, 0.35% hits;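 active means fluorescence ratio B-score, a plate-corrected score, at least three library SD, with initial intensity B-score within 5 SD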
#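 assay system = KCNQ1-transfected CHO-K1 cells | medium = assay buffer with matched DMSO | probe or stimulus = depolarizing K+/Tl+ stimulus, K2SO4 and Tl2SO4 each 12.5 mM in 5x stock | dosing = single dose | incubation = dye 90 min, compound 20 min, room temperature | detection = kinetic FluxOR fluorescence, 10 s baseline plus 110 s post-stimulus | evaluation = ratio B score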
# KCNQ1 block: inhibitors of human KCNQ1 channel, primary screen, cell-based, thallium flux, high-throughput; 310,000 compounds, 1.3% hits; AID 2642, 2010; Potassium voltage-gated channel subfamily KQT member 1 (Homo sapiens), P51787; CHO-K1 KCNQ1, FluxOR thallium flux fluorescence; hits give high values; B-score at 10 µM;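 active means compounds whose thallium flux B-score, printed positive for inhibition, exceeds three library SD while starting fluorescence stays within three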;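 further: channel opened by potassium depolarization with thallium stimulus after 20 min compound exposure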
# KCNQ1 inh valid: KCNQ1 potassium channel inhibitors, confirmation, cell-based, Tl flux, duplicate; KCNQ1 cell line, FluxOR thallium flux fluorescence; shares compounds with KCNQ1 block; 1,600 compounds, 93% hits; inhibition, % at 10 µM;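 active means primary screen active, with duplicate mean exceeding buffer control mean plus 3 SD of buffer wells, cut at about 28% in these data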;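 further: 0% = buffer control ratio and 100% = XE991 inhibitor control ratio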
# CHO Tl flux: thallium flux effects in parental CHO cells, counter-screen for KCNQ1 inhibitor project, cell-based, Tl flux. shares compounds with KCNQ1 block. parental CHO-K1, FluxOR thallium flux fluorescence ratio; hits give low values; zero means no signal rise above baseline. fluorescence ratio (Tl flux) at 10 µM. 1,600 compounds, 21% hits;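 active means mean of duplicate thallium-flux fluorescence ratios in parental host cells more than 5 SD below the buffer control mean, cut at about 0.38 in these data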;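 further: ratio is peak minus minimum fluorescence divided by baseline fluorescence; actives read low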
# KCNQ1 ephys val: KCNQ1 channel inhibitors, confirmation, orthogonal assay, cell-based, automated electrophysiology | shares compounds with KCNQ1 block | KCNQ1-CHO cells, automated patch clamp current | calls only at 10 µM | 490 compounds, 20% hits;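 active means KCNQ1 current drop exceeding 3 SD of negative control wells, seen in both duplicate runs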;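 further: steady state current during a 2 s step from -80 to +40 mV; negative values mean current inhibition and positive values mean potentiation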
# KCNQ2 inh: KCNQ2 channel inhibition, selectivity assay for KCNQ1 inhibitor project, cell-based | inhibition, % at 10 µM | shares compounds with KCNQ1 block | 1,600 compounds, 71% hits | KCNQ2 cells, FluxOR thallium flux fluorescence;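 active means mean percent inhibition of the KCNQ2 thallium signal more than 5 SD above the buffer-only control wells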;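 further: KCNQ2 expressed in CHO cells; 0% = buffer control wells and 100% = XE-991 inhibitor control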
# KCNQ1 KCNE1 spec: KCNQ1/KCNE1 channel inhibition, selectivity assay for KCNQ1 inhibitor project, CHO-K1 cells, thallium flux, FluxOR | shares compounds with KCNQ1 block | FluxOR thallium flux fluorescence | 1,600 compounds, 77% hits | inhibition, % at 10 µM;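 active means mean percent inhibition of duplicate wells above the buffer-only control mean plus 3 SD of those controls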;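 further: 0% = buffer only wells and 100% = XE-991 inhibitor control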
# KCNK9 block conf: KCNK9 potassium channel inhibitors, confirmation, HEK293 cells, thallium flux, duplicate; shares compounds with KCNK9 inh; FluxOR thallium flux fluorescence; inhibition, % at 10 µM; 4,900 compounds, 43% hits;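 active means thallium signal inhibited by more than 5 SD of the compound-free buffer control wells, on both duplicate plates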;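 further: 0% = assay buffer control wells without compound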
# Kir21 sel: mouse Kir2.1 channel inhibition, confirmation, selectivity assay for KCNK9 modulator project, cell-based, HEK293, thallium flux. shares compounds with KCNK9 inh. Kir2.1 cells, FluxOR thallium flux fluorescence. inhibition, % at 10 µM. 4,900 compounds, 4% hits. AID 492993, 2010;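 active means thallium signal drop more than 5 SD beyond the mean of the no-compound control wells, seen in both duplicate plates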;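 further: signal is fluorescence rise after thallium addition divided by baseline fluorescence; plate controls were assay buffer only for no effect and full block by chlorpromazine control for full effect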
# KCNK9 uninduced: thallium flux in non-induced HEK293 cells, confirmation, counter-screen for KCNK9 inhibitor project, cell-based, second counter screen, non-induced KCNK9-HEK293 | shares compounds with KCNK9 inh | FluxOR thallium flux | inhibition, % at 10 µM | 4,900 compounds, 40% hits;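 active means thallium signal drop beyond 5 SD of the untreated control mean, on both duplicate plates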;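 further: plate controls were buffer only IC0 wells for no effect and SID17386958 at its maximal inhibitory level for full effect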
# KCNK3 confirm: retest of human KCNK3 channel inhibitors, confirmation, CHO cells, FluxOR thallium flux, triplicate. shares compounds with KCNK3 inh. 2,400 compounds, 99% hits. AID 651638, 2012. ratio percent of control, % at 10 µM. FluxOR fluorescence; 0% buffer, 100% carvedilol maximal block;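 active means ratio percent of control, averaged over triplicates, above buffer control mean plus 5 SD, cut at about 64% in these data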;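 further: ratio is the fluorescence rise from min to max over baseline after thallium stimulus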
# KCNK3 noninduced: thallium flux inhibition in non-induced cells, primary screen, counter-screen for KCNK3 inhibitor project, cell-based, non-induced KCNK3 line, FluxOR thallium, triplicate; thallium flux ratio (lower = more inhibition) at 10 µM; non-induced KCNK3 parental cells; hits give low values; 2,400 compounds, 40% hits; shares compounds with KCNK3 inh;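 active means thallium flux ratio, averaged over three wells, more than 5 SD below the buffer control mean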;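 further: host cells are CHO cells without KCNK3 induction; ratio is peak minus trough fluorescence over baseline then normalized to buffer controls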
# * = called active by the depositor; i = inactive; / = not tested or not shown.
SMILES,KCNK3 inh,hERG rescue,Kir21 block,KCNK9 inh,KCNQ1 act,KCNQ1 block,KCNQ1 inh valid,CHO Tl flux,KCNQ2 inh,KCNQ1 KCNE1 spec,others
CCN(CC)C(=O)c1ccc(NC(=O)Nc2ccccc2F)cc1,-9.1*,-9,-1.7,i,i,i,/,/,/,/,KCNK3 confirm=85*;KCNK3 noninduced=0.16*
Cc1sc2ncnc(N3CCC(C(=O)Nc4ccc(C#N)c(Cl)c4)CC3)c2c1C,-10*,-14,-0.06,i,i,7*,132*,0.42,112%*,156%*,KCNQ1 ephys val=i;KCNK3 confirm=131*;KCNK3 noninduced=0.15*
COc1cccc(C(=O)C2CCCN(Cc3cccc4c3OCO4)C2)c1 (centres undefined),i,-7,-2.9,i,i,i,/,/,/,/,KCNK9 block conf=i;Kir21 sel=i;KCNK9 uninduced=i
COc1cc(CN=C(C)c2c(O)n(C3CCCCC3)c(=O)[nH]c2=O)cc(OC)c1,i,-8,-0.25,i,i,6*,0,0.5,80%*,i,
O=c1c2ccccc2nc(/C=C\c2ccccc2[N+](=O)[O-])n1-c1ccccc1O,-10*,-14,0.64,i,i,i,/,/,/,/,KCNK3 confirm=112*;KCNK3 noninduced=0.14*
CCCCn1c(=O)c(C(=O)NCc2ccccc2OC)c(O)c2ccccc21,i,-10,0.93,i,i,7*,56*,0.47,76%*,48%*,
FC(F)(F)c1cccc(-n2nnnc2C2(N3CCOCC3)CCCCC2)c1,i,-7,0.16,-10*,i,i,/,/,/,/,KCNK9 block conf=42%*;Kir21 sel=i;KCNK9 uninduced=35%*
Oc1ccccc1CN(CCc1ccccc1)Cc1ccccc1,-8.9*,-9,-3.2,-7.9*,i,9*,108*,0.39,97%*,130%*,KCNQ1 ephys val=i;KCNK3 confirm=120*;KCNK3 noninduced=0.14*
O=C(O)c1cc[c]([Hg][Cl])cc1,i,/,/,/,/,/,/,/,/,/,
Cc1nc2ccccc2c(=O)n1-c1ccncc1,i,-11,-0.01,i,i,i,/,/,/,/,
CC(C)(C)c1nc(N2CCN(C(=O)c3ccco3)CC2)c2nnn(Cc3ccccc3Cl)c2n1,i,-12,0.28,i,i,7*,116*,0.36*,101%*,136%*,
Cc1ccc(C(=O)C2(C)N(O)C(C)C(c3cccs3)=[N+]2[O-])cc1 (centres undefined),i,-3,0.67,i,i,i,/,/,/,/,
COc1ccc(CN2CCCC(C(=O)c3ccc(Cl)cc3)C2)c(OC)c1 (centres undefined),i,-12,-5.2*,i,i,i,/,/,/,/,KCNK9 block conf=i;Kir21 sel=i;KCNK9 uninduced=i
Cc1cc(C)cc(NC(=O)CCNC(=O)N2C[C@H]3C[C@@H](C2)c2cccc(=O)n2C3)c1,i,-9,-0.8,i,i,i,/,/,/,/,
CCC(=NCCOc1ccc(Cl)cc1)c1c(O)n(C)c(=O)n(C)c1=O,i,-31,-0.32,i,i,7*,122*,0.34*,114%*,144%*,
CCS(=O)(=O)NC(C)c1nnc2n1-c1ccc(Br)cc1C(c1ccccc1Cl)=NC2 (centres undefined),i,-8,0.79,i,i,i,/,/,/,/,
CN1CCN(Cc2ccc3ccccc3c2)CC1,i,-4,0.63,i,i,i,/,/,/,/,
COc1cccc(C(=O)C2CCCN(Cc3ccc4nonc4c3)C2)c1 (centres undefined),i,-8,-0.38,i,i,i,/,/,/,/,KCNK9 block conf=i;Kir21 sel=i;KCNK9 uninduced=i
Cn1cc(C(O)CN2CCCCC2)c2ccccc21 (centres undefined),i,-5,-0.16,i,i,i,/,/,/,/,
Cc1ccc(NC(=O)c2cc(-c3ccccc3)n(CCCN3CCOCC3)c2C)cc1,i,-8,-2.4,i,i,6*,81*,0.45,62%*,125%*,
COc1ccc(-n2c(O)c(C(C)=NCc3ccc4c(c3)OCO4)c(=O)[nH]c2=O)cc1,i,-6,-0.84,i,i,i,/,/,/,/,
